# Results gathered from unrelated publications.
# Protocols differ between the studies behind these lines.
# Effect on: cell growth or viability
SMILES,cell line,technique,concentration,time,endpoint,result
Nc1cc(C(F)(F)F)c(-c2cc(N3CCOCC3)nc(N3CCOCC3)n2)cn1,MB002,,,7 days,IC50,172 nM
COc1cc(Nc2nccc(-c3cnn4nc(OC)ccc34)n2)cc(C(F)(F)F)c1,SK-LU-1,ATP luminescence,,,IC50,1100 nM
CC[C@]1(O)C[C@H]2CN(CCc3c([nH]c4ccccc34)[C@@](C(=O)OC)(c3cc4c(cc3OC)N(C=O)[C@H]3[C@@](O)(C(=O)OC)[C@H](OC(C)=O)[C@]5(CC)C=CCN6CC[C@]43[C@@H]65)C2)C1,MB002,,,7 days,IC50,11.2 nM
CC(=O)Nc1cccc(-n2c(=O)n(C3CC3)c(=O)c3c(Nc4ccc(I)cc4F)n(C)c(=O)c(C)c32)c1,Calu-6,resazurin,0.1 µM,72 h,viability,62.6%
O=C(NO)c1ccc(CN(c2cnccn2)c2cnccn2)cc1,B16-F10,,,,GI50,> 20000 nM
CC(C)C[C@H](NC(=O)[C@H](Cc1ccccc1)NC(=O)c1cnccn1)B(O)O,SW948,ATP luminescence,,,IC50,12 nM
CC(=O)c1c(C)c2cnc(Nc3ccc(N4CCNCC4)cn3)nc2n(C2CCCC2)c1=O,BT-474,resazurin,,,GI50,200 nM
CC(=O)c1sc(=NN=C(C)c2c(O)c3ccccc3oc2=O)n(C)c1C,human Skin fibroblast,MTT,,48 h,IC50,> 100000 nM
COc1ccc(-c2ccc(-c3ccc(C(=N)N)nc3)s2)cc1Cl,SK-MEL-5,SRB,,,GI50,1820 nM
COc1c(C)cnc(Cn2cnc3c(Cl)nc(N)nc32)c1C,MB002,,,7 days,IC50,97.4 nM
CO[C@]1(C(=O)N[C@@H](C)c2ccc(-n3cc(F)cn3)nc2)CC[C@H](c2nc(C)cc(Nc3cc(C)[nH]n3)n2)CC1,BT-474,ATP luminescence,,72 h,GI50,> 10000 nM
CCC(=O)N1CCN(c2ccc(-n3c(=O)ccc4cnc5ccc(-c6cnc7ccccc7c6)cc5c43)cc2C(F)(F)F)CC1,MB002,,,7 days,IC50,15.4 nM
CCCCCCCCCC(=O)N[C@@H](Cc1c[nH]c2ccccc12)C(=O)N[C@H](CC(N)=O)C(=O)N[C@@H](CC(=O)O)C(=O)N[C@@H]1C(=O)NCC(=O)N[C@@H](CCCNC(=O)CCC(=O)N2Cc3ccccc3-c3c(nnn3CCC[C@H](NC(=O)CCCCC[N+]3=C(C=CC4=CC(=CC=C5N(C)c6ccccc6C5(C)C)CCC4)C(C)(C)c4ccccc43)C(=O)NCCCCNC(=O)CCC(=O)N3Cc4ccccc4-c4c(nnn4CCOCCOCCOCCNC(=O)CN4CCN(CC(=O)NCCNC(=O)c5cccc(O)c5O)CCN(CC(=O)NCCNC(=O)c5cccc(O)c5O)CCN(CC(=O)NCCNC(=O)c5cccc(O)c5O)CC4)-c4ccccc43)-c3ccccc32)C(=O)N[C@@H](CC(=O)O)C(=O)N[C@H](C)C(=O)N[C@@H](CC(=O)O)C(=O)NCC(=O)N[C@H](CO)C(=O)N[C@@H]([C@H](C)CC(=O)O)C(=O)N[C@@H](CC(=O)c2ccccc2N)C(=O)O[C@@H]1C,KB 3-1,WST-1,,,Kb,> 64000 nM
